Laboratory results from PMC8324087 (Angewandte Chemie (International ed. in English), 2021).
Read-outs that look alike come from different tables or passages of the source.

Tests used:
FGFR2 [1] = target: T1, FGFR2 (Homo sapiens, UniProt P21802); test: Z'-LYTE kinase assay; assay type: biochemical
Target sequence in this assay (P21802 22-821): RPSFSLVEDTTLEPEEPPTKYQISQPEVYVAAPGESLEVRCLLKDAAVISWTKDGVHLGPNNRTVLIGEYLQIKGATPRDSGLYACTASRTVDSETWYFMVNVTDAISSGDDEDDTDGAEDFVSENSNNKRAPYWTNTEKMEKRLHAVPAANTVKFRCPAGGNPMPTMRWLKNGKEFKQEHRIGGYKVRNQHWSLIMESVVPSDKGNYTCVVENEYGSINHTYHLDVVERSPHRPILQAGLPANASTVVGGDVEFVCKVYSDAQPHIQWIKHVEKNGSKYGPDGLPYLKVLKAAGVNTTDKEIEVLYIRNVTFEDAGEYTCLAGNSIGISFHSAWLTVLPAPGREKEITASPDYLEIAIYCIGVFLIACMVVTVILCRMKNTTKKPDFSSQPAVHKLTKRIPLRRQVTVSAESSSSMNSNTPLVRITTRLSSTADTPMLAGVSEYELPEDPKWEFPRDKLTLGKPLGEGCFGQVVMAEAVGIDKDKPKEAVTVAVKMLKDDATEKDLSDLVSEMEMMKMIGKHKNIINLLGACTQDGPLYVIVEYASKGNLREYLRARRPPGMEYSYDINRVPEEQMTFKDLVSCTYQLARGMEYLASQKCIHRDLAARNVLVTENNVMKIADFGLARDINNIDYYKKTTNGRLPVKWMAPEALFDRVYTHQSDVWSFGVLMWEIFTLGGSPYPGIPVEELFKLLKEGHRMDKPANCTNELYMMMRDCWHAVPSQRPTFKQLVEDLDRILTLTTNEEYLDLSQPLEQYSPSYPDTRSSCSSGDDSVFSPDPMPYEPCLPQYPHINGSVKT

FGFR2 [2] = target: T1, FGFR2; test: Immunoblot analysis of FGFR2 degradation in KATO III cells; assay type: cell-based
Method in brief: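 FGFR2-amplified KATO III cells exposed to test compound at 1 µM for 24h, across a concentration series for 6h, over a time course, or for 4h beside a negative-control analogue. For rescue, cells were pretreated 2h with BGJ398, a VHL ligand, bortezomib or MLN4924, then given test compound for 4h. Full-length FGFR2 was detected by immunoblot.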
Target sequence in this assay (P21802 430-767 limits assumed): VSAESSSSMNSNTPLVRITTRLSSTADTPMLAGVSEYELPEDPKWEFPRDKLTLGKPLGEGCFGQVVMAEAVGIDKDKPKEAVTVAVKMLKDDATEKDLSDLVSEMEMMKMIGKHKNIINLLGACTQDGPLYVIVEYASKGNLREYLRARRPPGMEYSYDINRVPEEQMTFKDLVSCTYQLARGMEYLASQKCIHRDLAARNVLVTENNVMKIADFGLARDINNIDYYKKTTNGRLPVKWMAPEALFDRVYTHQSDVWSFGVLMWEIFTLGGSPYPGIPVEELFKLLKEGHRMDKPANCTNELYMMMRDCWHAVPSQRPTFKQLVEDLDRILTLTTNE

FGFR2-PHGDH fusion = FGFR2-PHGDH fusion (Homo sapiens, UniProt O43175+P21802); test: Immunoblot analysis of FGFR2-PHGDH fusion in CCLP-1-FP cells; assay type: cell-based; conditions: 100 nM and 1 µM, 24h
FGFR2-PHGDH fusion, sequence (P21802 431-767 limits assumed, one chain of several): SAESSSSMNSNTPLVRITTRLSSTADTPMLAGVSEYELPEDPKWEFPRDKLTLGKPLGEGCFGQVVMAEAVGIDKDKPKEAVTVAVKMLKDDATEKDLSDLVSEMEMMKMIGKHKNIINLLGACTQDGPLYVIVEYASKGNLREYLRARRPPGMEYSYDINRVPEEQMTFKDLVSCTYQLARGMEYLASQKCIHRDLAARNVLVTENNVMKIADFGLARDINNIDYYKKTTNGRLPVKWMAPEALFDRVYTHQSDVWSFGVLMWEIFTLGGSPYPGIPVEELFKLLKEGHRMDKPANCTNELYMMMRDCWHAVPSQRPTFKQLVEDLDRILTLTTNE
Method in brief: (§1)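 Immunoblot for FGFR2 fusion protein after 24 h exposure to test compound. FGFR2-PHGDH fusion is ectopically expressed in CCLP-1 cells (CCLP-1-FP); FGFR2-OPTN is endogenous in ICC13–7 cells. Both fusions carry nearly the full FGFR2 coding sequence (extracellular, transmembrane and kinase domains) fused in-frame to dimerization-domain partners.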

FGFR2-OPTN fusion = FGFR2-OPTN fusion (Homo sapiens, UniProt P21802+Q96CV9); test: Immunoblot analysis of FGFR2-OPTN fusion in ICC13–7 cells; assay type: cell-based; conditions: 100 nM and 1 µM, 24h
FGFR2-OPTN fusion, sequence (P21802 431-767 limits assumed, one chain of several): as above
Method in brief: as §1

FGFR1 = FGFR1 (Homo sapiens, UniProt P11362); test: Immunoblot analysis of FGFR1 degradation in CCLP1 cells; assay type: cell-based
FGFR1, sequence (P11362 22-822): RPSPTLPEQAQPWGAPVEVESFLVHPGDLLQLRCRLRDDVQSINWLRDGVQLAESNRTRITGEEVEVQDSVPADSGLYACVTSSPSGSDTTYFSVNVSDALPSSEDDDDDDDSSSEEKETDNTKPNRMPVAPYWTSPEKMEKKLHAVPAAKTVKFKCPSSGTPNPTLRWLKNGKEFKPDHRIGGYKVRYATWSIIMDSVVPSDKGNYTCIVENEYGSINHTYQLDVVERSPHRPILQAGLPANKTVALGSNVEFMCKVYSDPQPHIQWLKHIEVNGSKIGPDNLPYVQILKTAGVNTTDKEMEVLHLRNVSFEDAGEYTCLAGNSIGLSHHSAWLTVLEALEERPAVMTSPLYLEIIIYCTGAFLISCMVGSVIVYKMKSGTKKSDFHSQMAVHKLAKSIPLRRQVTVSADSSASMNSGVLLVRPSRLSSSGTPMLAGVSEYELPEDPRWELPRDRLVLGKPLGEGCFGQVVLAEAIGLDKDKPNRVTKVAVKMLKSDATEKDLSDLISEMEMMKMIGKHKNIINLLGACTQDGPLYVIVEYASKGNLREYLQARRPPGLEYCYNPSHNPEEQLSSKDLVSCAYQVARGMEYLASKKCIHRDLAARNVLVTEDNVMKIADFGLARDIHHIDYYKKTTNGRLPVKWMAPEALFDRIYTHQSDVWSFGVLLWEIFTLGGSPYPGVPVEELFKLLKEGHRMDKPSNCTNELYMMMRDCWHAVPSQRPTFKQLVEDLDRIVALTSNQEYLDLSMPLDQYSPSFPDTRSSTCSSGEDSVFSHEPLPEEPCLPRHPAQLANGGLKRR

FGFR3 = FGFR3 (Homo sapiens, UniProt P22607); test: Immunoblot analysis of FGFR3 in JHH7 cells; assay type: cell-based; conditions: 16h
FGFR3, sequence (P22607 23-806): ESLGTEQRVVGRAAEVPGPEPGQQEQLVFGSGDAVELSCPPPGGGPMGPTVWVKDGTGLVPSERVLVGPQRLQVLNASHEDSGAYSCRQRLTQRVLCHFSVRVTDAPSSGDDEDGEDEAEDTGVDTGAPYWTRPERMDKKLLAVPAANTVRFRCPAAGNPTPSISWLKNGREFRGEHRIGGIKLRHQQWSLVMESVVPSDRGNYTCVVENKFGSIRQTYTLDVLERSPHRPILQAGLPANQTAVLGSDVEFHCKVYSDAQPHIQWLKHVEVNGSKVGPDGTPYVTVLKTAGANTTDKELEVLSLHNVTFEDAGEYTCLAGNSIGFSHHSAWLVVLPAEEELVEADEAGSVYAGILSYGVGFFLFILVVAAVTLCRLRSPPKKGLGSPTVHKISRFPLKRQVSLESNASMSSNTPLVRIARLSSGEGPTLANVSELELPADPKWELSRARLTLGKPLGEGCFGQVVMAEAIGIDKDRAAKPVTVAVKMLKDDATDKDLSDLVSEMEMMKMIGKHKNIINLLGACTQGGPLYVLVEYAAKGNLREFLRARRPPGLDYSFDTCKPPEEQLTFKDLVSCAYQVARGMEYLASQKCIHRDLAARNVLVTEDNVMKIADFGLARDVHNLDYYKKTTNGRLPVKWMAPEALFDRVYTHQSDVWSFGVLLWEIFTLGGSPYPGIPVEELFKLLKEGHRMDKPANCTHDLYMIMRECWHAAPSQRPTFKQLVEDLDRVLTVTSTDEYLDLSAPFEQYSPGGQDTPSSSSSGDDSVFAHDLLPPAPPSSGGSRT

FGFR4 = FGFR4 (Homo sapiens, UniProt P22455); test: Immunoblot analysis of FGFR4 in JHH7 cells; assay type: cell-based; conditions: 16h
FGFR4, sequence (P22455 22-802): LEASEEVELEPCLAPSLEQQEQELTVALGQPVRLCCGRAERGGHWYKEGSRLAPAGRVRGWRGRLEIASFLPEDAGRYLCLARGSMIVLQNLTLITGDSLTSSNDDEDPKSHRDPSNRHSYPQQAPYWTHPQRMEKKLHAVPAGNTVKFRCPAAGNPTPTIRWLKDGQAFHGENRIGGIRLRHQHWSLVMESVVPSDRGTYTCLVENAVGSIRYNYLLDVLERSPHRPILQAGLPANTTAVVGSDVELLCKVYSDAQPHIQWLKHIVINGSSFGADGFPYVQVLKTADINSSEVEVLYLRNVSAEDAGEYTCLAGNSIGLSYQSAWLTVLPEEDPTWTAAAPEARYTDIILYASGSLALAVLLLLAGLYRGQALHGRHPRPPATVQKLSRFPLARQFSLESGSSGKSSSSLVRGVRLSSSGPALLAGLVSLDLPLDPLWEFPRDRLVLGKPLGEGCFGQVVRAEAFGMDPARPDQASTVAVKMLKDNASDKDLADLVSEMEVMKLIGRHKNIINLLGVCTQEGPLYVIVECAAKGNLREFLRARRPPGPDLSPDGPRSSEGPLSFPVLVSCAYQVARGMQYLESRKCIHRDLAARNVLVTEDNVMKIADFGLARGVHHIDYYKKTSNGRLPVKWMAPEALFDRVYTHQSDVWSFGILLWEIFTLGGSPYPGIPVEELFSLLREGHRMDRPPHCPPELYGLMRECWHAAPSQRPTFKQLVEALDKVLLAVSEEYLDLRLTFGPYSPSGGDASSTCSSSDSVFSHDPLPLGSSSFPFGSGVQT

Kelly cells = test: Quantitative mass spectrometry-based proteomics in Kelly cells; assay type: cell-based; conditions: 5h treatment, 1 µM
Method in brief: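 Kelly cells, which express both FGFR1 and FGFR2, given test compound at 1 µM for 5h. Quantitative mass spectrometry-based proteomics gave relative abundance of proteins across the proteome.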

all FGFR isoforms = test: Biochemical inhibition of FGFR isoforms; conditions: Table S1
Method in brief: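 FGFR isoform IC50s measured by Z'-LYTE kinase assay, run as an outsourced service.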

CCLP1 cells = test: CellTiter-Glo anti-proliferation, CCLP1 cells; assay type: cell-based; conditions: read-out: anti-proliferative IC50, FGFR1 overexpressing CCLP1 cells, 3d
Method in brief: (§2)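 Cell viability read by CellTiter-Glo after test compound exposure: 3d for CCLP-FP (CCLP-1 with ectopic FGFR2-PHGDH fusion) and CCLP1 (FGFR1 overexpression), 10d for ICC13–7 (endogenous FGFR2-OPTN fusion); anti-proliferative IC50 derived; mean ± SEM, n = 3.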

ICC13–7 cells = test: CellTiter-Glo anti-proliferation, ICC13–7 cells; assay type: cell-based; conditions: read-out: anti-proliferative IC50, FGFR2 fusion-positive ICC13–7 cells, 10d
Method in brief: as §2

CCLP-FP cells = test: CellTiter-Glo anti-proliferation, CCLP-FP cells; assay type: cell-based; conditions: read-out: anti-proliferative IC50, engineered FGFR2 fusion CCLP-FP cells, 3d
Method in brief: as §2

[3] = test system: phosphorylation of FRS2 or ERK; test: Immunoblot of downstream FGFR2 signaling; assay type: cell-based; conditions: CCLP1-FP cells, 50 nM, 4 or 8 hours
Method in brief: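 CCLP1 cells ectopically expressing the FGFR2-PHGDH fusion were exposed to test compound at 50 nM for 4 or 8 hours. Lysates were immunoblotted for the fusion protein and for signaling markers.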

[4] = Pharmacokinetics study in mice; assay type: in vivo
Method in brief: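 Mice received a single dose of test compound by intravenous injection (1 mg/kg), intraperitoneal injection (3 mg/kg) or oral administration (10 mg/kg) for pharmacokinetic profiling.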

FGFR2-PHGDH = FGFR2-PHGDH (Homo sapiens, UniProt O43175+P21802); test: In vivo pharmacodynamics, CCLP1-FGFR2-PHGDH xenograft model; design: species or system mice; conditions: 20 or 40 mg/kg, IP QD for 6d; tumors isolated 4h after last dose
FGFR2-PHGDH, sequence (P21802 458-767 limits assumed, one chain of several): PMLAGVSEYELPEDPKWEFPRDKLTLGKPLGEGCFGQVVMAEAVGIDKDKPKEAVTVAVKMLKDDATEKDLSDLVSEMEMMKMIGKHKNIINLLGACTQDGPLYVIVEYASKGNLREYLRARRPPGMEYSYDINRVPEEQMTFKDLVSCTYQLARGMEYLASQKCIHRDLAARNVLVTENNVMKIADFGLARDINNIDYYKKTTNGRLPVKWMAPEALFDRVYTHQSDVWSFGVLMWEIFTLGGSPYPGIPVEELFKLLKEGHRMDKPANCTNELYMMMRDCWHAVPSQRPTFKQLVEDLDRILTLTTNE
Method in brief: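 Mice bearing CCLP1-FGFR2-PHGDH xenografts began dosing once tumours reached ~200 mm3. Test compound was given at 20 or 40 mg/kg IP once daily for 6 d to assess in vivo degradation and signaling.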

[5] = read-out: FGFR2 IC50, BGJ398-VHL based degraders

COc1cc(OC)c(Cl)c(NC(=O)N(C)c2cc(Nc3ccc(N4CCN(CC(=O)NCCCCCSC(C)(C)C(NC(C)=O)C(=O)N5CC(O)CC5C(=O)NC(C)c5ccc(-c6scnc6C)cc5)CC4)cc3)ncn2)c1Cl (stereo not drawn) [DGY-11-122]
IC50 (FGFR2 [1]; [5]): 43 nM

COc1cc(OC)c(Cl)c(NC(=O)N(C)c2cc(Nc3ccc(N4CCN(CC(=O)NCCCCCOc5cc(-c6scnc6C)ccc5[C@H](C)NC(=O)[C@@H]5C[C@@H](O)CN5C(=O)[C@@H](NC(C)=O)C(C)(C)C)CC4)cc3)ncn2)c1Cl [DGY-11-123]
IC50 (FGFR2 [1]; [5]): 59 nM

COc1cc(OC)c(Cl)c(NC(=O)N(C)c2cc(Nc3ccc(N4CCN(CC(=O)NCCCCCOc5cccc6c5C(=O)N(C5CCC(=O)NC5=O)C6=O)CC4)cc3)ncn2)c1Cl (stereo not drawn) [DGY-09-073]
IC50 (FGFR2 [1]; read-out: FGFR2 IC50, BGJ398-IMiDs based degraders): 33 nM

COc1cc(OC)c(Cl)c(NC(=O)N(C)c2cc(Nc3ccc(N4CCN(CCCC(=O)N[C@H](C(=O)N5C[C@H](O)C[C@H]5C(=O)N[C@@H](C)c5ccc(-c6scnc6C)cc5)C(C)(C)C)CC4)cc3)ncn2)c1Cl [NJH-05–132]
IC50 (FGFR2 [1]; [5]): 10 nM

COc1cc(OC)c(Cl)c(NC(=O)N(C)c2cc(Nc3ccc(N4CCN(CCCCCC(=O)N[C@H](C(=O)N5C[C@H](O)C[C@H]5C(=O)N[C@@H](C)c5ccc(-c6scnc6C)cc5)C(C)(C)C)CC4)cc3)ncn2)c1Cl [NJH-05-123]
IC50 (FGFR2 [1]; [5]): 16 nM

COc1cc(OC)c(Cl)c(NC(=O)N(C)c2cc(Nc3ccc(N4CCN(C(=O)NCCOCCC(=O)NC(C(=O)N5CC(O)CC5C(=O)NC(C)c5ccc(-c6scnc6C)cc5)C(C)(C)C)CC4)cc3)ncn2)c1Cl (stereo not drawn) [NJH-05-044]
IC50 (FGFR2 [1]; [5]): 33 nM

COc1cc(OC)c(Cl)c(NC(=O)N(C)c2cc(Nc3ccc(N4CCN(CC(=O)N[C@H](C(=O)N5C[C@H](O)C[C@H]5C(=O)N[C@@H](C)c5ccc(-c6scnc6C)cc5)C(C)(C)C)CC4)cc3)ncn2)c1Cl [DGY-09-192]
IC50 (FGFR2 [1]; [5]): 34 nM
Concentration at which hook effect is observed (FGFR2 [2]; 6h dose titration): above 5 µM
Dmax of FGFR2 degradation (FGFR2 [2]; 6h treatment): 74%
Degradation of full length FGFR2 protein (FGFR2 [2]; 24h treatment at 1 µM): most potent degradation
Time to significant FGFR2 degradation (FGFR2 [2]; time course): ≤ 4 h
Degradation of FGFR2-PHGDH fusion protein (FGFR2-PHGDH fusion): dose-dependent degradation
Degradation of FGFR2-OPTN fusion protein (FGFR2-OPTN fusion): dose-dependent degradation
Dmax of FGFR1 degradation (FGFR1; 16h): 85%
DC50 (FGFR1; read-out: DC50 of FGFR1 degradation, 16h): 4.35 nM
Effect on FGFR3 protein levels (FGFR3): minimal effects
Effect on FGFR4 protein levels (FGFR4): minimal effects
Proteome-wide degradation selectivity (Kelly cells): high selectivity for FGFR1 and FGFR2 with PDE6D as an off-target
Inhibition of FGFR isoforms (all FGFR isoforms): equally potent inhibitor for all FGFR isoforms
IC50 (CCLP1 cells): 17 nM
IC50 (ICC13–7 cells): 40 nM
IC50 (CCLP-FP cells): 8 nM
Suppression of downstream FGFR2 signaling (phosphorylation of FRS2 or ERK) [3]: durably suppressed
AUClast ([4]; ip 3 mg/kg): 7.33 µM·h
CL ([4]; ip 3 mg/kg): 6.84 mL/min/kg
Cmax ([4]; ip 3 mg/kg): 1490 nM
T1/2 ([4]; ip 3 mg/kg): 4.25 h
Tmax ([4]; ip 3 mg/kg): 1.33 h
AUClast ([4]; iv 1 mg/kg): 2.94 µM·h
CL ([4]; iv 1 mg/kg): 5.58 mL/min/kg
Cmax ([4]; iv 1 mg/kg): 1600 nM
T1/2 ([4]; iv 1 mg/kg): 5.45 h
Tmax ([4]; iv 1 mg/kg): 0.08 h
Vss ([4]; iv 1 mg/kg): 1.41 L/kg
oral bioavailability ([4]; oral 10 mg/kg): negligible
AUClast ([4]; po 10 mg/kg): 0.07 µM·h
CL ([4]; po 10 mg/kg): 1550.77 mL/min/kg
Cmax ([4]; po 10 mg/kg): 10 nM
Fpo ([4]; po 10 mg/kg): 0.2
T1/2 ([4]; po 10 mg/kg): 5.10 h
Tmax ([4]; po 10 mg/kg): 1.67 h
clearance ([4]; via IV and IP administration): low clearance
half-life (T1/2) ([4]; via IV and IP administration): 5 h
FGFR2-PHGDH protein levels in tumor (FGFR2-PHGDH): reduction
phosphorylation of downstream markers FRS2 and ERK1/2 in tumor (FGFR2-PHGDH): reduction

CCN1CCN(c2ccc(Nc3cc(N(C)C(=O)Nc4c(Cl)c(OC)cc(OC)c4Cl)ncn3)cc2)CC1 [BGJ398, reference compound]
Rescue of DGY-09-192 induced FGFR2 degradation by pretreatment (FGFR2 [2]; 2h pretreatment then DGY-09-192 for 4h): rescued FGFR2 degradation

COc1cc(OC)c(Cl)c(NC(=O)N(C)c2cc(Nc3ccc(N4CCN(CC(=O)NCCC(=O)N[C@H](C(=O)N5C[C@H](O)C[C@H]5C(=O)N[C@@H](C)c5ccc(-c6scnc6C)cc5)C(C)(C)C)CC4)cc3)ncn2)c1Cl [NJH-05-043]
IC50 (FGFR2 [1]; [5]): 30 nM

COc1cc(OC)c(Cl)c(NC(=O)N(C)c2cc(Nc3ccc(N4CCN(CCC(=O)N[C@H](C(=O)N5C[C@H](O)C[C@H]5C(=O)N[C@@H](C)c5ccc(-c6scnc6C)cc5)C(C)(C)C)CC4)cc3)ncn2)c1Cl [NJH-05–166]
IC50 (FGFR2 [1]; [5]): 30 nM
